Test results reported in ChEMBL document CHEMBL1121685, “Development of new mitomycin C and porfiromycin analogues” (J Med Chem, 1981).

Key:
[1] = organism: Mus musculus; assay: Degree of leukopenia produced by compound is assessed form Percent change in white cells on days 5; format: functional
Procedure, shortened: (§1)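 BDG₁ male mice received a single ip dose on day 0. The dose series topped out at the LD₅₀ level, or at twice the optimal dose for some agents. Total white blood cell count was taken on days 3, 5 and 7 and expressed as % change from untreated controls. Significance was set at p ≤ 0.05 or p ≤ 0.01.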

[2] = tested on: Mus musculus; assay: Effect of compound on total white blood cell count in BDG1 male mice, after intraperitoneal administration at a dose 29.6 mg/kg on day 7; format: functional; procedure, shortened: as §1
[3] = organism: Mus musculus; assay: Half-wave potential produced by the compound at their optimal dose; format: functional; parameters: unit not given here
[4] = tested on: Mus musculus; assay: Effect of compound on total white blood cell count in BDG1 male mice, after intraperitoneal administration at a dose of 39.4 mg/kg on day 5; format: functional
Procedure, shortened: (§2)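 Single ip dose given on day 0 to BDG1 male mice over a descending dose series. Total white blood cell count is expressed as % change from untreated control on days 3, 5 and 7. Significance is flagged at p ≤ 0.05 and p ≤ 0.01.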

[5] = tested on: Mus musculus; assay: Effect of compound on total white blood cell count in BDG1 male mice, after intraperitoneal administration at a dose of 39.4 mg/kg on day 3; format: functional; procedure, shortened: as §2
[6] = tested on: Mus musculus; assay: Effect of compound on total white blood cell count in BDG1 male mice, after intraperitoneal administration at a dose of 22.2 mg/kg on day 3; format: functional; procedure, shortened: as §2
[7] = tested on: Mus musculus; assay: Effect of compound on total white blood cell count in BDG1 male mice, after intraperitoneal administration at a dose of 22.2 mg/kg on day 5; format: functional; procedure, shortened: as §2
[8] = tested on: Mus musculus; assay: Effect of compound on total white blood cell count in BDG1 male mice, after intraperitoneal administration at a dose of 22.2 mg/kg on day 7; format: functional; procedure, shortened: as §2
[9] = tested on: Mus musculus; assay: Effect of compound on total white blood cell count in BDG1 male mice, after intraperitoneal administration at a dose of 29.6 mg/kg on day 3; format: functional; procedure, shortened: as §2
[10] = tested on: Mus musculus; assay: Effect of compound on total white blood cell count in BDG1 male mice, after intraperitoneal administration at a dose of 29.6 mg/kg on day 5; format: functional; procedure, shortened: as §2
[11] = tested on: Mus musculus; assay: Effect of compound on total white blood cell count in BDG1 male mice, after intraperitoneal administration at a dose of 50.9 mg/kg on day 3; format: functional
Procedure, shortened: (§3)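 Single ip dose given on day 0 to BDG₁ male mice. Total white blood cell count measured on days 3, 5 and 7, expressed as % change from control. Highest dose was at the LD₅₀, or at twice the optimal dose where so footnoted. Significance reported at p ≤ 0.05 and p ≤ 0.01. D marks death of one or more mice.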

[12] = tested on: Mus musculus; assay: Effect of compound on total white blood cell count in BDG1 male mice, after intraperitoneal administration at a dose of 50.9 mg/kg on day 7; format: functional; procedure, shortened: as §3
[13] = tested on: Mus musculus; assay: Minimum effective dose that show activity against P-388 murine leukemia cells in CDF1 female mice, after intraperitoneal administration (optimal dose is 12.8 mg/kg); format: functional; conditions: P388, ip, read-out: MED
Procedure, shortened: (§4)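 10⁶ P-388 ascites cells implanted ip in CDF₁ female mice. Six mice per dose, 10 saline-injected controls, and a concurrent mitomycin C reference group. %T/C = median survival time of treated/control × 100. MED is the lowest dose giving %T/C > 125. Therapeutic ratio = optimal dose/MED.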

[14] = tested on: Mus musculus; assay: Number of tumored survivors, 45 days after administration of compound at a dose of 18 mg/kg/day in mice; format: functional
[15] = tested on: Mus musculus; assay: Activity of compound dose of 1.13 mg/kg/day against Murine B-16 Melanocarcinoma in mice; format: functional
[16] = tested on: Mus musculus; assay: Activity of compound dose of 18 mg/kg/day against Murine B-16 Melanocarcinoma in mice; format: functional
[17] = tested on: Mus musculus; assay: Activity of compound dose of 2.25 mg/kg/day against Murine B-16 Melanocarcinoma in mice; format: functional
[18] = tested on: Mus musculus; assay: Activity of compound dose of 36 mg/kg/day against Murine B-16 Melanocarcinoma in mice; format: functional
[19] = tested on: Mus musculus; assay: Activity of compound dose of 4.5 mg/kg/day against Murine B-16 Melanocarcinoma in mice; format: functional
[20] = tested on: Mus musculus; assay: Activity of compound dose of 9 mg/kg/day against Murine B-16 Melanocarcinoma in mice; format: functional
[21] = tested on: Mus musculus; assay: Antitumor activity against P-388 murine leukemia cells in CDF1 female mice after intraperitoneal administration at the specified optimal dose of 12.8 mg/kg; format: functional
[22] = tested on: Mus musculus; assay: Number of cured survivors, 45 days after administration of compound at a dose of 18 mg/kg/day in mice; format: functional
[23] = Therapeutic ratio is expressed as ratio of optimal dose and minimum effective dose; format: ADME; conditions: mouse; read-out: TR; procedure, shortened: as §4
[24] = tested on: Mus musculus; assay: Number of cured survivors, 45 days after administration of compound at a dose of 36 mg/kg/day in mice; format: functional
[25] = tested on: Mus musculus; assay: Effect of compound on total white blood cell count in BDG1 male mice, after intraperitoneal administration at a dose of 12.8 mg/kg on day 3 (highest dose was twice the optimal dose); format: functional; procedure, shortened: as §1
[26] = tested on: Mus musculus; assay: Effect of compound on total white blood cell count in BDG1 male mice, after intraperitoneal administration at a dose of 12.8 mg/kg on day 5 (highest dose was twice the optimal dose); format: functional; procedure, shortened: as §1
[27] = tested on: Mus musculus; assay: Effect of compound on total white blood cell count in BDG1 male mice, after intraperitoneal administration at a dose of 12.8 mg/kg on day 7 (highest dose was twice the optimal dose); format: functional
[28] = tested on: Mus musculus; assay: Effect of compound on total white blood cell count in BDG1 male mice, after intraperitoneal administration at a dose of 6.4 mg/kg on day 5; format: functional; procedure, shortened: as §3
[29] = tested on: Mus musculus; assay: Effect of compound on total white blood cell count in BDG1 male mice, after intraperitoneal administration at a dose of 6.4 mg/kg on day 3; format: functional; procedure, shortened: as §3
[30] = tested on: Mus musculus; assay: Effect of compound on total white blood cell count in BDG1 male mice, after intraperitoneal administration at a dose of 6.4 mg/kg on day 7; format: functional; procedure, shortened: as §3
[31] = tested on: Mus musculus; assay: Minimum effective dose that show activity against P-388 murine leukemia cells in CDF1 female mice, after intraperitoneal administration (optimal dose is 6.4 mg/kg); format: functional; conditions: P388, ip, read-out: MED; procedure, shortened: as §4
[32] = tested on: Mus musculus; assay: Antitumor activity against P-388 murine leukemia cells in CDF1 female mice after intraperitoneal administration at the specified optimal dose of 6.4 mg/kg; format: functional
[33] = tested on: Mus musculus; assay: Effect of compound on total white blood cell count in BDG1 male mice, after intraperitoneal administration at a dose of 1.27 mg/kg on day 7; format: functional; procedure, shortened: as §1
[34] = tested on: Mus musculus; assay: Effect of compound on total white blood cell count in BDG1 male mice, after intraperitoneal administration at a dose of 1.27 mg/kg on day 3; format: functional; procedure, shortened: as §1
[35] = tested on: Mus musculus; assay: Effect of compound on total white blood cell count in BDG1 male mice, after intraperitoneal administration at a dose of 1.69 mg/kg on day 3; format: functional; procedure, shortened: as §1
[36] = tested on: Mus musculus; assay: Effect of compound on total white blood cell count in BDG1 male mice, after intraperitoneal administration at a dose of 1.69 mg/kg on day 7; format: functional; procedure, shortened: as §1
[37] = tested on: Mus musculus; assay: Effect of compound on total white blood cell count in BDG1 male mice, after intraperitoneal administration at a dose of 1.69 mg/kg on day 5; format: functional; procedure, shortened: as §1
[38] = organism: Mus musculus; assay: Degree of leukopenia produced by compound is assessed form Percent change in white cells on day 7; format: functional; procedure, shortened: as §1
[39] = tested on: Mus musculus; assay: Effect of compound on total white blood cell count in BDG1 male mice, after intraperitoneal administration at a dose of 1.27 mg/kg on day 5; format: functional; procedure, shortened: as §1
[40] = tested on: Mus musculus; assay: Effect of compound on total white blood cell count in BDG1 male mice, after intraperitoneal administration at a dose of 3 mg/kg on day 3; format: functional; procedure, shortened: as §2
[41] = tested on: Mus musculus; assay: Effect of compound on total white blood cell count in BDG1 male mice, after intraperitoneal administration at a dose of 3 mg/kg on day 5; format: functional; procedure, shortened: as §2
[42] = tested on: Mus musculus; assay: Effect of compound on total white blood cell count in BDG1 male mice, after intraperitoneal administration at a dose of 3 mg/kg on day 7; format: functional; procedure, shortened: as §2
[43] = tested on: Mus musculus; assay: Effect of compound on total white blood cell count in BDG1 male mice, after intraperitoneal administration at a dose of 2.55 mg/kg on day 5; format: functional; procedure, shortened: as §2
[44] = tested on: Mus musculus; assay: Effect of compound on total white blood cell count in BDG1 male mice, after intraperitoneal administration at a dose of 2.55 mg/kg on day 7; format: functional; procedure, shortened: as §2
[45] = tested on: Mus musculus; assay: Effect of compound on total white blood cell count in BDG1 male mice, after intraperitoneal administration at a dose of 2.55 mg/kg on day 3; format: functional; procedure, shortened: as §2
[46] = tested on: Mus musculus; assay: Minimum effective dose that show activity against P-388 murine leukemia cells in CDF1 female mice, after intraperitoneal administration (optimal dose is 1.6 mg/kg); format: functional; conditions: P388, ip, read-out: MED
[47] = tested on: Mus musculus; assay: Antitumor activity against P-388 murine leukemia cells in CDF1 female mice after intraperitoneal administration at the specified optimal dose of 1.6 mg/kg; format: functional
[48] = tested on: Mus musculus; assay: Antitumor activity against P-388 murine leukemia cells in CDF1 female mice after intraperitoneal administration at the specified optimal dose of 51.2 mg/kg; format: functional

COC12[C@@H]3N[C@@H]3CN1C1=C(C(=O)C(NCc3ccco3)=C(C)C1=O)[C@@H]2COC(N)=O (some centres not stated)
Change [1]: -54%
Change [2]: 0%
E1/2 [3]: -0.39
Change [4]: -74%
Change [5]: -84%
Change [6]: -70%
Change [7]: 62%
Change [8]: -1%
Change [9]: -78%
Change [10]: -67%
Change [11]: -76%
Change [12]: -64%
minimal effective dose [13]: < 0.4 mg/kg
Survivors [14]: 1
T/C [15]: 125%
T/C [16]: 219%
T/C [17]: 148%
T/C [18]: 247%
T/C [19]: 170%
T/C [20]: 186%
T/C [21]: 276%
Survivors [22]: 3
selectivity ratio [23]: > 32
Survivors [24]: 6

C=CCNC1=C(C)C(=O)C2=C(C1=O)[C@H](COC(N)=O)C1(OC)[C@@H]3N[C@@H]3CN21 (some centres not stated)
Change [25]: -33%
Change [26]: -42%
Change [27]: 6%
Change [28]: -37%
Change [29]: -35%
Change [30]: -0.6%
minimal effective dose [31]: 3.2 mg/kg
T/C [32]: 150%
selectivity ratio [23]: 2

COC12[C@@H]3N[C@@H]3CN1C1=C(C(=O)C(N3CC3)=C(C)C1=O)[C@@H]2COC(N)=O (some centres not stated)
Change [33]: 3%
Change [34]: -16%
Change [35]: 16%
Change [36]: -11%
Change [37]: 9%
Change [38]: -11%
E1/2 [3]: -0.31
Change [39]: 27%
Change [40]: -12%
Change [41]: 3%
Change [42]: 13%
Change [43]: 34%
Change [44]: 18%
Change [45]: 15%
minimal effective dose [46]: 0.025 mg/kg
T/C [47]: 266%
selectivity ratio [23]: 64

COC12[C@@H](COC(N)=O)C3=C(C(=O)C(C)=C(NCCCl)C3=O)N1C[C@@H]1[C@H]2N1C (some centres not stated)
T/C [48]: 205%
selectivity ratio [23]: 8
